According to ChEMBL document CHEMBL3393034, “Discovery of piperidine ethers as selective orexin receptor antagonists (SORAs) inspired by filorexant” (Bioorg Med Chem Lett, 2015):
In brackets after ≈: the same amount, converted by molar mass. Activity calls are given as the source filed them. No cut-off for these calls is given here.

Legend:
Orexin receptor type 2 [1] = molecular target: T1, Orexin receptor type 2 (Homo sapiens, UniProt O43614); experiment: Antagonist activity at human OX2R by radioligand displacement assay
T1 sequence (O43614 whole entry): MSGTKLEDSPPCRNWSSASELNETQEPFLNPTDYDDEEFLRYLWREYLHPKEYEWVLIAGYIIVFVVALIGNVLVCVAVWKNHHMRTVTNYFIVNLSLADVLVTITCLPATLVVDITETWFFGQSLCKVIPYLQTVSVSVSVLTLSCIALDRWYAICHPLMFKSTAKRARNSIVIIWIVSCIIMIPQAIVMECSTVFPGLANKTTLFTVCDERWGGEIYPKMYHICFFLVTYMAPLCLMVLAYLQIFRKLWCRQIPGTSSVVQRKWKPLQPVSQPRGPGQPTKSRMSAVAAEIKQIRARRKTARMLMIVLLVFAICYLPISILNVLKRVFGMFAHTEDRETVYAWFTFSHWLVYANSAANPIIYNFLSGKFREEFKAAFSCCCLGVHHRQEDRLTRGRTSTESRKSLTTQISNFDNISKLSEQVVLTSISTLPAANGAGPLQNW
In short: (§1)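 Radioligand-displacement binding assay at the human orexin receptor; affinity expressed as Ki; data for racemates unless otherwise noted.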

[2] = molecular target: T2, Orexin/Hypocretin receptor type 1 (Homo sapiens, UniProt O43613); experiment: Antagonist activity at human OX1R by radioligand displacement assay; in short: as §1
T2 sequence (O43613 whole entry): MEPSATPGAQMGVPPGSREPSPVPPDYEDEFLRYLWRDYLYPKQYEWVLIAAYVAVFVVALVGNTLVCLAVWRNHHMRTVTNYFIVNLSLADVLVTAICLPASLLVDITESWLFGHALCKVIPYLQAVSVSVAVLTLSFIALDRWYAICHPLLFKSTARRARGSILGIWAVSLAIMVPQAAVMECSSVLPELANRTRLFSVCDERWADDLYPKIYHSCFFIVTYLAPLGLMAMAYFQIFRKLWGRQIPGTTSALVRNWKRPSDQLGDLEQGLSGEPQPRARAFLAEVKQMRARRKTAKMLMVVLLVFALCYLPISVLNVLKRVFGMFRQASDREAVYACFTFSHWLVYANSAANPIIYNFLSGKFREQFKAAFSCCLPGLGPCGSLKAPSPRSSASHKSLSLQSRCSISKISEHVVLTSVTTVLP

Homo sapiens = organism: Homo sapiens; experiment: Selectivity ratio of Ki for human OX1R to Ki for human OX2R
In short: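 Selectivity index for OX2R over OX1R, calculated from radioligand-displacement binding Ki values at the two human receptors.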

Orexin receptor type 2 [3] = molecular target: T1, Orexin receptor type 2; experiment: Antagonist activity at human OX2R by FLIPR assay
In short: (§2)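 Functional FLIPR readout in CHO cells engineered to overexpress the human orexin receptor; antagonism expressed as IC50.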

[4] = molecular target: T2, Orexin/Hypocretin receptor type 1; experiment: Antagonist activity at human OX1R by FLIPR assay; in short: as §2
[5] = Lipophilicity, log D of the compound by HPLC analysis; type: physicochemical
[6] = Fraction unbound in human plasma; type: ADME, cell-free
[7] = Fraction unbound in rat plasma; type: ADME, cell-free
[8] = Plasma protein binding in human; type: ADME, cell-free; conditions: read-out: PPB (converted)
[9] = Plasma protein binding in rat; type: ADME, cell-free; conditions: read-out: PPB (converted)
[10] = Aqueous solubility of the compound at pH 2; type: physicochemical; conditions: aqueous medium
[11] = Aqueous solubility of the compound at pH 7; type: physicochemical; conditions: aqueous medium
[12] = Clearance in Sprague-Dawley rat at 2 mg/kg, iv; type: ADME, organism-based; design: dose 2 mg/kg, route intravenous; conditions: in vivo
In short: (§3)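 Sprague–Dawley rats were dosed intravenously at 2 mg/kg and orally at 10 mg/kg. Readouts were clearance (mL/min/kg), terminal half-life, plasma AUC (µM•h) and oral bioavailability (%).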

[13] = Clearance in beagle dog at 0.125 mg/kg, iv; type: ADME, organism-based, Canis lupus familiaris; design: dose 0.125 mg/kg, route intravenous; conditions: in vivo
In short: (§4)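 Beagle dogs were dosed intravenously at 0.125 mg/kg and orally at 3 mg/kg. Readouts were clearance (mL/min/kg), terminal half-life, and oral AUC (µM•h), Cmax (µM), Tmax (h) and bioavailability (%).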

[14] = Half life in Sprague-Dawley rat at 2 mg/kg, iv; type: ADME, organism-based; design: dose 2 mg/kg, route intravenous; conditions: in vivo; in short: as §3
[15] = Half life in beagle dog at 0.125 mg/kg, iv; type: ADME, organism-based, Canis lupus familiaris; design: dose 0.125 mg/kg, route intravenous; conditions: in vivo; in short: as §4
[16] = AUC in Sprague-Dawley rat at 10 mg/kg, po; type: ADME, organism-based; design: dose 10 mg/kg, route oral; conditions: plasma; in short: as §3
[17] = AUC in beagle dog at 3 mg/kg, po; type: ADME, organism-based, Canis lupus familiaris; design: dose 3 mg/kg, route oral; conditions: plasma; in short: as §4
[18] = Cmax in beagle dog at 3 mg/kg, po; type: ADME, organism-based, Canis lupus familiaris; design: dose 3 mg/kg, route oral; conditions: in vivo; in short: as §4
[19] = Tmax in beagle dog at 3 mg/kg, po; type: ADME, organism-based, Canis lupus familiaris; design: dose 3 mg/kg, route oral; conditions: in vivo; in short: as §4
[20] = Oral bioavailability in Sprague-Dawley rat at 10 mg/kg; type: ADME, organism-based; conditions: in vivo; in short: as §3
[21] = Oral bioavailability in beagle dog at 3 mg/kg; type: ADME, organism-based, Canis lupus familiaris; conditions: in vivo; in short: as §4
Rattus norvegicus [22] = experiment: Ex vivo receptor occupancy of OX2R in rat at 30 mg/kg, po after 30 mins; type: functional
In short: (§5)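 Rats received a single 30 mg/kg oral dose. Receptor occupancy, plasma level and CSF level were determined at t = 30 min.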

[23] = Plasma concentration in rat at 30 mg/kg, po after 30 mins; type: ADME, organism-based; design: dose 30 mg/kg, route oral; in short: as §5
[24] = Drug uptake in rat CSF at 30 mg/kg, po after 30 mins; type: ADME, organism-based; design: dose 30 mg/kg, route oral; conditions: cerebrospinal fluid, read-out: Drug uptake; in short: as §5
P-gp = experiment: Binding affinity to human P-gp assessed as apparent passive permeability; type: ADME; conditions: not told
Rattus norvegicus [25] = experiment: Effect on sleep-wake cycle in rat assessed as change in active wake at 30 mg/kg, po after 30 mins relative to vehicle-treated control; type: functional, organism-based; design: dose 30 mg/kg
In short: (§6)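 EEG-telemetry in rats, 30 mg/kg oral versus vehicle (20% vitamin E TPGS). Dosing was at 09:00 in the active phase (ZT 17:00, 7 h before lights on), recorded from 30 min pre-dose to 2 h post-dose. Active wake, light, delta and REM sleep were scored as means in 10-min bins. Balanced crossover over 3 consecutive days, N=6.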

Rattus norvegicus [26] = experiment: Effect on sleep-wake cycle in rat assessed as increase in delta sleep at 30 mg/kg, po after 30 mins relative to vehicle-treated control; type: functional, organism-based; design: dose 30 mg/kg; in short: as §6
Rattus norvegicus [27] = experiment: Effect on sleep-wake cycle in rat assessed as increase in REM sleep at 30 mg/kg, po after 30 mins relative to vehicle-treated control; type: functional, organism-based; design: dose 30 mg/kg; in short: as §6
[28] = AUC in Sprague-Dawley rat at 30 mg/kg, po; conditions: plasma
[29] = Cmax in Sprague-Dawley rat at 30 mg/kg, po; conditions: in vivo
[30] = Tmax in Sprague-Dawley rat at 30 mg/kg, po; conditions: in vivo
[31] = Oral bioavailability in Sprague-Dawley rat at 30 mg/kg; conditions: in vivo

CC1CCC(Oc2cccc3cnccc23)CN1C(=O)c1ccccc1-n1nccn1 (racemic)
Ki (Orexin receptor type 2 [1]): 7.5 nM | Ki [2]: 415 nM | Ratio Ki (Homo sapiens): 55

Cc1ccc(-n2nccn2)c(C(=O)N2CCCC(Oc3ccc(F)c(C)c3)C2)c1 (stereo unspecified)
Ki (Orexin receptor type 2 [1]): 55 nM | Ki [2]: 106 nM | Ratio Ki (Homo sapiens): 2

CC1CCC(Oc2cccc3cccnc23)CN1C(=O)c1ccccc1-n1nccn1 (racemic)
Ki (Orexin receptor type 2 [1]): 9.8 nM | Ki [2]: 760 nM | Ratio Ki (Homo sapiens): 78

CC1CCC(Oc2ccnc3ccccc23)CN1C(=O)c1ccccc1-n1nccn1 (racemic)
Ki (Orexin receptor type 2 [1]): 6.8 nM | Ki [2]: 2700 nM | Ratio Ki (Homo sapiens): 397

Cc1ccc(-n2nccn2)c(C(=O)N2C[C@H](Oc3cccc4ccccc34)CC[C@H]2C)c1 (relative stereo)
Ki (Orexin receptor type 2 [1]): 1 nM | Ki [2]: 13 nM | Ratio Ki (Homo sapiens): 13

O=C(c1ccccc1-n1nccn1)N1CCC(F)(F)[C@@H](Oc2ccc3ccccc3n2)C1
Ki (Orexin receptor type 2 [1]): 521 nM | Ki [2]: 1.3 nM

Cc1ccc(-n2nccn2)c(C(=O)N2CCCC(Oc3cccc4ccccc34)C2)c1 (stereo unspecified)
Ki (Orexin receptor type 2 [1]): 18 nM | Ki [2]: 9 nM | Ratio Ki (Homo sapiens): 0.5

CC1CCC(Oc2c(Br)cnc3ccccc23)CN1C(=O)c1ccccc1-n1nccn1 (racemic)
Ki (Orexin receptor type 2 [1]): 180 nM

CC1CCC(Oc2ccnc3c(F)cccc23)CN1C(=O)c1ccccc1-n1nccn1 (racemic)
Ki (Orexin receptor type 2 [1]): 1.3 nM | Ki [2]: 910 nM

Cc1ccc(-c2ncccn2)c(C(=O)N2C[C@H](COc3ccc(F)cn3)CC[C@H]2C)c1 [FILOREXANT]
Ki [2]: 2.9 nM | IC50 (Orexin receptor type 2 [3]): 17 nM | IC50 [4]: 16 nM | Ratio Ki (Homo sapiens): 9

C[C@@H]1CC[C@@H](Oc2ccnc3c(F)cccc23)CN1C(=O)c1ccccc1-n1nccn1
Ki (Orexin receptor type 2 [1]): 0.6 nM | Ki [2]: 965 nM | IC50 (Orexin receptor type 2 [3]): 18 nM | IC50 [4]: 3910 nM | logD [5]: 2.35 | fraction unbound [6]: 0.03 | fraction unbound [7]: 0.03 | fraction unbound [8]: 0.029 | fraction unbound [9]: 0.04 | solubility [10]: 182 µM (≈ 78.5 µg/mL) | solubility [11]: 161 µM (≈ 69.5 µg/mL) | clearance [12]: 22.5 mL/min/kg | clearance [13]: 6.2 mL/min/kg | half-life [14]: 24 min | half-life [15]: 42 min | AUC [16]: 3.9 µM·h | AUC [17]: 16 µM·h | Cmax [18]: 5.65 µM | Tmax [19]: 22.8 min | bioavailability [20]: 19% | bioavailability [21]: 60% | Occ (Rattus norvegicus [22]): 72% | concentration at 0.5 h [23]: 9.5 µM | concentration at 0.5 h [24]: 0.339 µM | Papp (P-gp): 34 ×10⁻⁶ cm/s | Activity (Rattus norvegicus [25]): Active | Activity (Rattus norvegicus [26]): Active | Activity (Rattus norvegicus [27]): Active | AUC [28]: 30.1 µM·h | Cmax [29]: 15.7 µM | Tmax [30]: 30 min | bioavailability [31]: 50%

Cc1cc(OC2CCC(C)N(C(=O)c3ccccc3-n3nccn3)C2)c2ccccc2n1 (racemic)
Ki (Orexin receptor type 2 [1]): 28.9 nM | Ki [2]: 3600 nM | Ratio Ki (Homo sapiens): 125

CC1CCC(Oc2ccnc3c(Cl)cccc23)CN1C(=O)c1ccccc1-n1nccn1 (racemic)
Ki (Orexin receptor type 2 [1]): 0.9 nM | Ki [2]: 510 nM | Ratio Ki (Homo sapiens): 567

COc1cnc(O[C@@H]2CC[C@@H](C)N(C(=O)c3ccccc3-n3nccn3)C2)c2ccccc12
Ki (Orexin receptor type 2 [1]): 0.24 nM | Ki [2]: 0.41 nM

CC1CCC(Oc2ccnc3ccc(Br)cc23)CN1C(=O)c1ccccc1-n1nccn1 (racemic)
Ki (Orexin receptor type 2 [1]): 5.2 nM | Ki [2]: 470 nM | Ratio Ki (Homo sapiens): 90

CC1CCC(Oc2ccnc3c(Br)cccc23)CN1C(=O)c1ccccc1-n1nccn1 (racemic)
Ki (Orexin receptor type 2 [1]): 2.6 nM | Ki [2]: 1100 nM | Ratio Ki (Homo sapiens): 423

CC1CCC(Oc2cccc3ncccc23)CN1C(=O)c1ccccc1-n1nccn1 (racemic)
Ki (Orexin receptor type 2 [1]): 5.1 nM | Ki [2]: 1030 nM | Ratio Ki (Homo sapiens): 202

C[C@@H]1CC[C@@H](Oc2ccnc3c(F)cccc23)CN1C(=O)c1ccccc1-c1cccnc1
Ki (Orexin receptor type 2 [1]): 63 nM | Ki [2]: 19000 nM | Ratio Ki (Homo sapiens): 302

C[C@@H]1CC[C@@H](Oc2nccc3ccccc23)CN1C(=O)c1ccccc1-n1nccn1 (relative stereo)
Ki (Orexin receptor type 2 [1]): 0.3 nM

CC1CCC(Oc2cc(C(F)(F)F)nc3ccccc23)CN1C(=O)c1ccccc1-n1nccn1 (racemic)
Ki (Orexin receptor type 2 [1]): 149 nM

Cc1ccc(-n2nccn2)c(C(=O)N2CCCC(COc3ccc(F)c(C)c3)C2)c1 (stereo unspecified)
Ki (Orexin receptor type 2 [1]): 8.9 nM | Ki [2]: 5.5 nM | Ratio Ki (Homo sapiens): 0.6

CC1CCC(Oc2cccc3ccncc23)CN1C(=O)c1ccccc1-n1nccn1 (racemic)
Ki (Orexin receptor type 2 [1]): 9.3 nM | Ki [2]: 900 nM | Ratio Ki (Homo sapiens): 97

C[C@@H]1CC[C@@H](Oc2ccnc3c(F)cccc23)CN1C(=O)c1ccccc1-c1ncccn1
Ki (Orexin receptor type 2 [1]): 0.8 nM | Ki [2]: 1200 nM | Ratio Ki (Homo sapiens): 1500

C[C@@H]1CC[C@@H](Oc2ccnc3c(F)cccc23)CN1C(=O)c1ccccc1N(C)C
Ki (Orexin receptor type 2 [1]): 370 nM
